pIC50: −log10 of the molar value. Active and inactive are the calls of the source. The calls are words filed in the database; no cut-off is given here.
Tests used:
[1] = molecular target: Phosphatidylinositol 4-kinase alpha (Homo sapiens, UniProt P42356); assay: Inhibition of PIK4CA in human HeLa cells lysate pre incubated for 15 mins followed by ATP acyl phosphate probe addition and measured after 10 mins by LC-MS/MS analysis; type: subcellular
[2] = molecular target: Eukaryotic translation initiation factor 2-alpha kinase 3 (Homo sapiens, UniProt Q9NZJ5); assay: Inhibition of PEK in human HeLa cells lysate pre incubated for 15 mins followed by ATP acyl phosphate probe addition and measured after 10 mins by LC-MS/MS analysis; type: subcellular
Eukaryotic translation initiation factor 2-alpha kinase 3, sequence (Q9NZJ5 whole entry): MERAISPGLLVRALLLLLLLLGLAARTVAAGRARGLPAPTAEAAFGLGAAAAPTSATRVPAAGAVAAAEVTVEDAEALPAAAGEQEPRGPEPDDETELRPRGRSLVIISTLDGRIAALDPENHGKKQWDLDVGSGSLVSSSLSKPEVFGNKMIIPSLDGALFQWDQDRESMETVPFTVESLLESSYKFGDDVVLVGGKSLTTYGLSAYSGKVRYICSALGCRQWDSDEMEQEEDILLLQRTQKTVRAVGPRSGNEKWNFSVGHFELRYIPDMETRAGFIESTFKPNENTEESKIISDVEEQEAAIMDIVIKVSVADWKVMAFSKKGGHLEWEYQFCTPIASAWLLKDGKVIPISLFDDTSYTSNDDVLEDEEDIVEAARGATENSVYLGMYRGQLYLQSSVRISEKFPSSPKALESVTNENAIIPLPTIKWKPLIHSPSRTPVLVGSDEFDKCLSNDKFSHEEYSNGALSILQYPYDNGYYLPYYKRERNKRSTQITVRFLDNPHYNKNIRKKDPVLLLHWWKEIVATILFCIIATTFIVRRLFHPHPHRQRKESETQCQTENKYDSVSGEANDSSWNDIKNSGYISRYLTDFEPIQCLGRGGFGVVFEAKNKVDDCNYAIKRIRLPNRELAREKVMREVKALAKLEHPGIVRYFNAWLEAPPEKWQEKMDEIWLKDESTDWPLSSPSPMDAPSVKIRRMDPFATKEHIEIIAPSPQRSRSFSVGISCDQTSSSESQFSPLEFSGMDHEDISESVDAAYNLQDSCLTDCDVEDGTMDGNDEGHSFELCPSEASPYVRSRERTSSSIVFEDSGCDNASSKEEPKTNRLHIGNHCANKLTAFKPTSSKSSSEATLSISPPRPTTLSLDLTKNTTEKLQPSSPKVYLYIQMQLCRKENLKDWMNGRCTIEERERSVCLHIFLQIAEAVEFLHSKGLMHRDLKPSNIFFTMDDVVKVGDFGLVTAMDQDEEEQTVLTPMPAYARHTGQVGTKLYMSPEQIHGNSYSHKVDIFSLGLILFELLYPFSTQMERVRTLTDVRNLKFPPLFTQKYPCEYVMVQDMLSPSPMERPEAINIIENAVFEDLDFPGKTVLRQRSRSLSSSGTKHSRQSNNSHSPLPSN

Activated CDC42 kinase 1 [3] = molecular target: T1, Activated CDC42 kinase 1 (Homo sapiens, UniProt Q07912); assay: Inhibition of ACK1 in human HeLa cells lysate pre incubated for 15 mins followed by ADP acyl phosphate probe addition and measured after 10 mins by LC-MS/MS analysis; type: subcellular
Procedure, shortened: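 HeLa cell lysate (5 mg/mL total protein) preincubated 15 min with inhibitor at 50, 10, 2, 0.8 and 0 μM, then ATP or ADP acylphosphate probe added (5 μM final) for 10 min. Reaction stopped with urea, then targeted LC-MS/MS. Up to four fragment ions per kinase peptide-probe conjugate were used. % inhibition was taken versus untreated lysate. Run in duplicate.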

[4] = molecular target: DNA-dependent protein kinase catalytic subunit (Homo sapiens, UniProt P78527); assay: Inhibition of PRKDC in human HeLa cells lysate at 50 uM pre incubated for 15 mins followed by ADP acyl phosphate probe addition and measured after 10 mins by LC-MS/MS analysis relative to control; type: subcellular; settings: time 25.0 min
Activated CDC42 kinase 1 [5] = molecular target: T1, Activated CDC42 kinase 1; assay: Inhibition of ACK1 in human HeLa cells lysate at 10 uM pre incubated for 15 mins followed by ADP acyl phosphate probe addition and measured after 10 mins by LC-MS/MS analysis relative to control; type: subcellular; settings: time 25.0 min
Procedure, shortened: (§1)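 HeLa cell lysates (5 mg/mL total protein) were preincubated with inhibitor at 0, 0.8, 2, 10 or 50 μM for 15 min. ATP or ADP acylphosphate probe was then added (5 μM final) for 10 min, and reactions were stopped with urea. Up to four fragment ions per kinase probe-peptide were quantified by targeted MS. % inhibition was taken relative to untreated lysate. Run in duplicate.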

[6] = molecular target: T2, Serine/threonine-protein kinase 4 (Homo sapiens) (UniProt Q13043); assay: Inhibition of MST1 in human HeLa cells lysate at 10 uM pre incubated for 15 mins followed by ADP acyl phosphate probe addition and measured after 10 mins by LC-MS/MS analysis relative to control; type: subcellular; settings: time 25.0 min
T2 sequence (whole entry): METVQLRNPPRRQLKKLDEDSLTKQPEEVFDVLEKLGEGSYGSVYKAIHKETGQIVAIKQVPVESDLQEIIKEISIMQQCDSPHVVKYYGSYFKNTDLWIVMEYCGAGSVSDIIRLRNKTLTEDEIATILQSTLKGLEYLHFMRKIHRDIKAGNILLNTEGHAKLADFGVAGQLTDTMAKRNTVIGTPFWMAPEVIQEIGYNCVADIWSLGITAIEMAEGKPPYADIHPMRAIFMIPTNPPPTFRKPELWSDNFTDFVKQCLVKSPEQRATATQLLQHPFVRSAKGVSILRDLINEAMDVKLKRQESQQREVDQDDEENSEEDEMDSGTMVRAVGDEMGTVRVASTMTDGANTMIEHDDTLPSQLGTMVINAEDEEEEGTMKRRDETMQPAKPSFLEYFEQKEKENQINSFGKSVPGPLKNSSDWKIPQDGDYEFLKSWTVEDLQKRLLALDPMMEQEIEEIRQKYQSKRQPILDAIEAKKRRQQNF

[7] = molecular target: Serine/threonine-protein kinase B-raf (Homo sapiens, UniProt P15056); assay: Inhibition of BRAF in human HeLa cells lysate at 50 uM pre incubated for 15 mins followed by ATP acyl phosphate probe addition and measured after 10 mins by LC-MS/MS analysis relative to control; type: subcellular; settings: time 25.0 min
Procedure, shortened: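 KiNativ-type profiling in HeLa lysate (5 mg/mL total protein). Lysate preincubated 15 min with inhibitor at 50, 10, 2, 0.8 or 0 μM, then ATP or ADP acylphosphate probe added (5 μM final) for 10 min. Reaction stopped with urea and analysed by targeted MS, using up to four fragment ions per kinase peptide-probe conjugate. % inhibition calculated against untreated lysate. Duplicate reactions.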

[8] = molecular target: Serine/threonine-protein kinase PLK1 (Homo sapiens, UniProt P53350); assay: Inhibition of PLK1 in human HeLa cells lysate at 50 uM pre incubated for 15 mins followed by ATP acyl phosphate probe addition and measured after 10 mins by LC-MS/MS analysis relative to control; type: subcellular; settings: time 25.0 min
Serine/threonine-protein kinase PLK1, sequence (P53350 whole entry): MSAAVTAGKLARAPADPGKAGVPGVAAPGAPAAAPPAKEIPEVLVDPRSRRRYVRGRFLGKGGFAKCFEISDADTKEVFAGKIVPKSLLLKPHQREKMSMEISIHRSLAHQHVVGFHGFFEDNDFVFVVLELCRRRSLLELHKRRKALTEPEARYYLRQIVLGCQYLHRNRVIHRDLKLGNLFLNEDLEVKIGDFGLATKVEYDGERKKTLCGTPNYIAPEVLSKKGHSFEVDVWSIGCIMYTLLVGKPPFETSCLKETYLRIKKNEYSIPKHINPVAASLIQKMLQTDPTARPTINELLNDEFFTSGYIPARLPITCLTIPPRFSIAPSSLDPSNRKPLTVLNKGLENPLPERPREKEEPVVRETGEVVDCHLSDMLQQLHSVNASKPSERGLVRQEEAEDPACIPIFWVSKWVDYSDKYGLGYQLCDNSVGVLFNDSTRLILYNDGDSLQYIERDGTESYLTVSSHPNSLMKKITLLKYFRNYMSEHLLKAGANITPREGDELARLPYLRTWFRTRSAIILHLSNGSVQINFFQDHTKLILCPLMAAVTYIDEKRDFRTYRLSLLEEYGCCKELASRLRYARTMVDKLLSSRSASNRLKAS

[9] = molecular target: T3, Scaffold protein ILK (Homo sapiens) (UniProt Q13418); assay: Inhibition of ILK in human HeLa cells lysate at 10 uM pre incubated for 15 mins followed by ATP acyl phosphate probe addition and measured after 10 mins by LC-MS/MS analysis relative to control; type: subcellular; settings: time 25.0 min
T3 sequence (whole entry): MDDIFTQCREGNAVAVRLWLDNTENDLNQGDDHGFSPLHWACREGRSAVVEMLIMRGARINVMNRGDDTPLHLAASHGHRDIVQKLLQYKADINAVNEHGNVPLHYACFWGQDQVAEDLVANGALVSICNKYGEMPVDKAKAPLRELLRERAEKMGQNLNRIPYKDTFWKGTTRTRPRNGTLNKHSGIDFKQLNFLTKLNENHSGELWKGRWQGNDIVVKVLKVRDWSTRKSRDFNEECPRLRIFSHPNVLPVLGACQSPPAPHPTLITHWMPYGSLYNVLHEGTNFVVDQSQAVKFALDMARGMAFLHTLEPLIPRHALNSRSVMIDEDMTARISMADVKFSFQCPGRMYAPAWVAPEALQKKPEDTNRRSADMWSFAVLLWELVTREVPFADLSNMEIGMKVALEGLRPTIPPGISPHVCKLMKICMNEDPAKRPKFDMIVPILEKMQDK

AMPK alpha1/alpha2 = AMPK alpha1/alpha2 (Homo sapiens, UniProt P54646+Q13131); assay: Inhibition of AMPKalpha1/2 in human HeLa cells lysate at 2 uM pre incubated for 15 mins followed by ATP acyl phosphate probe addition and measured after 10 mins by LC-MS/MS analysis relative to control; type: subcellular; settings: time 25.0 min; procedure, shortened: as §1
[10] = molecular target: Mitogen-activated protein kinase 7 (Mus musculus) (UniProt Q9WVS8); assay: Inhibition of BMK1 in pml null mouse MEF cells assessed as increase in p21 protein expression at 5 uM incubated for 16 hrs by Western blot analysis; type: cell-based
Mitogen-activated protein kinase 7 (Mus musculus), sequence (Q9WVS8 whole entry): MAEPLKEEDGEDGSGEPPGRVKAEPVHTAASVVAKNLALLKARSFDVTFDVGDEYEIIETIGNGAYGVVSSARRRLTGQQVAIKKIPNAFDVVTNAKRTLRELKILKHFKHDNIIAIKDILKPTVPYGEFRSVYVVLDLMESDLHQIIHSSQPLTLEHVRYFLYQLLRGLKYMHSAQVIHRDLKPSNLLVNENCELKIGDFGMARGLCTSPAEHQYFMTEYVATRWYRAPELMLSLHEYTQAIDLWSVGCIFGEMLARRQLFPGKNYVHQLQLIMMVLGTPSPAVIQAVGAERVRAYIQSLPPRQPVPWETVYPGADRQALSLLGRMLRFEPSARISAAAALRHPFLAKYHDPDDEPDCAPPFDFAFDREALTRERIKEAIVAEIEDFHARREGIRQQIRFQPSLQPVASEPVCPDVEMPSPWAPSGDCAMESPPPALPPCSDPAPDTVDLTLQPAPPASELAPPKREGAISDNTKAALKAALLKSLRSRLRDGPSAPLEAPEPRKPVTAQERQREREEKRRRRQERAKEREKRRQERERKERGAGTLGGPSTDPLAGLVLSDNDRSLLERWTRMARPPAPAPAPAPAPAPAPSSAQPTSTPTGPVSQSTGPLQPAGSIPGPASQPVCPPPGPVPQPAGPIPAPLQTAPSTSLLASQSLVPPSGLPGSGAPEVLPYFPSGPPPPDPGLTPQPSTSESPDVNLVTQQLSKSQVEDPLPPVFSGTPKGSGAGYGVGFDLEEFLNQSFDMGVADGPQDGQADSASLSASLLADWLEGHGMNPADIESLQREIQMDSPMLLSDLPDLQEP
Procedure, shortened: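 Pml+/+ or Pml−/− MEFs treated ±5 μM inhibitor for 16 h. Lysates western blotted for p21, quantified by densitometry and normalized to GAPDH, relative to untreated Pml+/+ MEF set as 1. n = 3, ±SEM.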

Phosphatidylinositol 4-kinase alpha, sequence (P42356 whole entry): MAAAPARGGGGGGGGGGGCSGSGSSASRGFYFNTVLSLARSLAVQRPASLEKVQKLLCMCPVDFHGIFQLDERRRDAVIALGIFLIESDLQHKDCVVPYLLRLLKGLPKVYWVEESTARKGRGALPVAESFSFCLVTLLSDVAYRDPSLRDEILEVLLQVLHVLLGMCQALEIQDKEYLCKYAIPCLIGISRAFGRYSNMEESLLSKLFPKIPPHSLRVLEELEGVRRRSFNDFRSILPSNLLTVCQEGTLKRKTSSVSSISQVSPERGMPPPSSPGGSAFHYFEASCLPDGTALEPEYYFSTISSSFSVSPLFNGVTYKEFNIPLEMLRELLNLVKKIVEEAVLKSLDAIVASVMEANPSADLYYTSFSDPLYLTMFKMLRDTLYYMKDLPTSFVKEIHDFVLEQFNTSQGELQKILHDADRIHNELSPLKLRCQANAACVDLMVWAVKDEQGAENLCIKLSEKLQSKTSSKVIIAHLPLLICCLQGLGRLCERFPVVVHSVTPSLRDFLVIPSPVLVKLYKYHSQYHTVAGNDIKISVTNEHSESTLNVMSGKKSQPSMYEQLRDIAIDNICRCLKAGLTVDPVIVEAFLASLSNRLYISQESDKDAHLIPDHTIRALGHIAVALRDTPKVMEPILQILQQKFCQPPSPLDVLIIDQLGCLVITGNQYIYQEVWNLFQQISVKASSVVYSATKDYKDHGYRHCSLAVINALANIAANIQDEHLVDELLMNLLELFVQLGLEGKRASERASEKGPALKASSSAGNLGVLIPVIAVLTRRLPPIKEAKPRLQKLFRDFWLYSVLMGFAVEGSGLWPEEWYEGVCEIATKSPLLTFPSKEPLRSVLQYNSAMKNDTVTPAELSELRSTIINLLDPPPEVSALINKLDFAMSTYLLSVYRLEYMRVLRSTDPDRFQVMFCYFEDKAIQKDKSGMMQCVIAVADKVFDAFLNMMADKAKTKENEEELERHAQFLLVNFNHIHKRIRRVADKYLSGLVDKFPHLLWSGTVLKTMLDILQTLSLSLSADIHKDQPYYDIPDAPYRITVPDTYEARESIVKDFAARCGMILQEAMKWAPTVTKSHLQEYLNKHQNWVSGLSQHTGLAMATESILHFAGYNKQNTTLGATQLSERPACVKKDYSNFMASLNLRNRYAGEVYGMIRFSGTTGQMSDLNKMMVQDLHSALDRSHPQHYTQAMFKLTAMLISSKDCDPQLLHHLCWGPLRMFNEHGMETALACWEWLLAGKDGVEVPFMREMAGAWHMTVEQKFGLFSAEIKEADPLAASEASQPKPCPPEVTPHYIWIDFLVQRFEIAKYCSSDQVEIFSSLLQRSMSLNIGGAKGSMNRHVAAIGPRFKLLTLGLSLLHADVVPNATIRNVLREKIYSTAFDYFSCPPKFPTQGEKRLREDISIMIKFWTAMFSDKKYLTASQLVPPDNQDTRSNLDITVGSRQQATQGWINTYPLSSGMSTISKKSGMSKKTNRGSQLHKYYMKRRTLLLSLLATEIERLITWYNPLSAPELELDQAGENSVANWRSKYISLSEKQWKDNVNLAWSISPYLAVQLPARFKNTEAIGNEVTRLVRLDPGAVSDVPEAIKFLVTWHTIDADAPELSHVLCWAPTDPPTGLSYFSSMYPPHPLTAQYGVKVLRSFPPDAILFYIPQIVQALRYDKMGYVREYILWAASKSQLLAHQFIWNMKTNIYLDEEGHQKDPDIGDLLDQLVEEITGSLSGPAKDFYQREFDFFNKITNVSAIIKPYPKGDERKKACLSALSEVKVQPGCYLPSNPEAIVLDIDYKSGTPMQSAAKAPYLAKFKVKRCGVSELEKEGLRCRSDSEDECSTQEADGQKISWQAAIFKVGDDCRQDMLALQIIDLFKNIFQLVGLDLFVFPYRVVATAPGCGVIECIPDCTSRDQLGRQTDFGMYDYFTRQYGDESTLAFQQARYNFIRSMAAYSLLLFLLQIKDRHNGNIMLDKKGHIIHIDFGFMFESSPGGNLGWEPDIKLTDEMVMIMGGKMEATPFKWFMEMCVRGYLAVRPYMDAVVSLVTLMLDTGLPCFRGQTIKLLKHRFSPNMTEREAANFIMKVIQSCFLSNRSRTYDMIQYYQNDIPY

In the case of `CCOc1cc(N2CCC(O)CC2)ccc1Nc1ncc2c(n1)N(C)c1ccccc1C(=O)N2C`, the pIC50 [1] was 4.44, the pIC50 [2] was less than 4.30 and the pIC50 (Activated CDC42 kinase 1 [3]) was 4.74. It also gave an inhibition [4] of 2.9%, an inhibition (Activated CDC42 kinase 1 [5]) of 37% and an inhibition [6] of 30.1%. The inhibition [7] was 8%, the inhibition [8] was -6.5% and the inhibition [9] was 13.3%. The inhibition (AMPK alpha1/alpha2) was -0.7% and the inhibition [10] was “inactive”.

— ChEMBL document CHEMBL5661979, “Pharmacological inhibition of BMK1 suppresses tumor growth through promyelocytic leukemia protein” (Cancer Cell, 2010)
